Measurements published in ChEMBL document CHEMBL4406821, “Novel dual inhibitors targeting CDK4 and VEGFR2 synergistically suppressed cancer progression and angiogenesis” (Eur J Med Chem, 2019).
Calls of active or inactive are those of the source. No cut-off for these calls is given here.

Columns and labels:
[1] = Toxicity in NOD/SCID BALB/c mouse xenografted with human SiHa cells assessed as effect on blood parameter by measuring PCT at 40 mg/kg, po administered once two days for 4 times by hematology analyzer; assay type: organism-based; conditions: in vivo
[2] = biological target: Vascular endothelial growth factor receptor 2 (Homo sapiens, UniProt P35968); experiment: Inhibition of VEGFR2 in HUVEC cells assessed as reduction in VEGFR2 phosphorylation at 20 to 40 nM incubated for 48 hrs by Western blot analysis; assay type: cell-based
How it was run: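 HUVECs were maintained in 1640 medium with 10% FBS. They were treated with graded concentrations for 48 h, PBS-washed and lysed in RIPA buffer. Immunoblots were probed for total and phospho VEGFR2, STAT3, Akt, Erk1 and Src, each at 1:1000. β-actin served as loading control.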

[3] = test system: HeLa; experiment: Induction of apoptosis in human HeLa cells assessed as decrease in Ki67 expression at 40 to 80 nM incubated for 48 hrs by Western blot analysis; assay type: functional, cell-based
How it was run: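 Cells were treated for 48 h, washed three times with PBS, and lysed in RIPA buffer. Immunoblots used anti-Rb, anti-phospho-Rb, anti-Ki67 and anti-Bcl-2 (each 1:1000), with β-actin as loading control.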

[4] = test system: SiHa; experiment: Induction of apoptosis in human SiHa cells assessed as decrease in Bcl2 expression at 40 to 80 nM incubated for 48 hrs by Western blot analysis; assay type: functional, cell-based
How it was run: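 Cancer cells were exposed to graded concentrations for 48 h, washed three times in PBS and lysed in RIPA buffer. Immunoblots were probed with anti-Rb, anti-phospho-Rb, anti-Ki67 and anti-Bcl-2, each at 1:1000. β-actin served as loading control.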

[5] = biological target: Protein kinase C delta type (Homo sapiens) (UniProt Q05655); experiment: Inhibition of recombinant human PKCdelta (2 to end residues) at 1 uM using ERMRPRKRQGSVRRRV as substrate incubated for 40 mins in presence of [gamma-33P]-ATP by scintillation counting method relative to control
[6] = biological target: Epidermal growth factor receptor (Homo sapiens) (UniProt P00533); experiment: Inhibition of recombinant human EGFR (696 to end residues) at 1 uM using poly(Glu, Tyr) 4:1 as substrate incubated for 40 mins in presence of [gamma-33P]-ATP by scintillation counting method relative to control
How it was run: (§1)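 Kinase panel profiling at 1 μM performed by Eurofins KinaseProfiler; percent inhibition reported as mean of two independent experiments.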

[7] = biological target: Proto-oncogene tyrosine-protein kinase Src (Homo sapiens) (UniProt P12931); experiment: Inhibition of full length recombinant human c-SRC at 1 uM using KVEKIGEGTYGVV as substrate incubated for 40 mins in presence of [gamma-33P]-ATP by scintillation counting method relative to control; how it was run: as §1
Sequence of Proto-oncogene tyrosine-protein kinase Src (Homo sapiens) (P12931 2-536 limits assumed): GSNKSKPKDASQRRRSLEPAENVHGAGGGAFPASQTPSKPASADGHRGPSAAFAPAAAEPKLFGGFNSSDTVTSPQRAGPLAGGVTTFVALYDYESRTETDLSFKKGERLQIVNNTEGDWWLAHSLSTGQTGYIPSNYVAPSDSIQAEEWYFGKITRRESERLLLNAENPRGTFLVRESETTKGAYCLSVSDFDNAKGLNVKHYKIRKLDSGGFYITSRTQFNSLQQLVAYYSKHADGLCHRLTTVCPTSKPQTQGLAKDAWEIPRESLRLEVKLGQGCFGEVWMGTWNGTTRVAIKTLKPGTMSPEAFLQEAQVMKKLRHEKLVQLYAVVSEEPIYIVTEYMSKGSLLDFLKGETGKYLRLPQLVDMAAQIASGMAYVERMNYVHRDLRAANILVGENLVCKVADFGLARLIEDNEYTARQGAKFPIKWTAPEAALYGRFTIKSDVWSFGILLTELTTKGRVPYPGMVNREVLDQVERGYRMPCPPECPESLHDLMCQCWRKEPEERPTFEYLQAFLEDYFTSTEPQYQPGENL

[8] = biological target: Ribosomal protein S6 kinase alpha-3 (Homo sapiens) (UniProt P51812); experiment: Inhibition of recombinant human RSK2 (2 to end residues) at 1 uM using KKKNRTLSVA as substrate incubated for 40 mins in presence of [gamma-33P]-ATP by scintillation counting method relative to control
Sequence of Ribosomal protein S6 kinase alpha-3 (Homo sapiens) (P51812 whole entry): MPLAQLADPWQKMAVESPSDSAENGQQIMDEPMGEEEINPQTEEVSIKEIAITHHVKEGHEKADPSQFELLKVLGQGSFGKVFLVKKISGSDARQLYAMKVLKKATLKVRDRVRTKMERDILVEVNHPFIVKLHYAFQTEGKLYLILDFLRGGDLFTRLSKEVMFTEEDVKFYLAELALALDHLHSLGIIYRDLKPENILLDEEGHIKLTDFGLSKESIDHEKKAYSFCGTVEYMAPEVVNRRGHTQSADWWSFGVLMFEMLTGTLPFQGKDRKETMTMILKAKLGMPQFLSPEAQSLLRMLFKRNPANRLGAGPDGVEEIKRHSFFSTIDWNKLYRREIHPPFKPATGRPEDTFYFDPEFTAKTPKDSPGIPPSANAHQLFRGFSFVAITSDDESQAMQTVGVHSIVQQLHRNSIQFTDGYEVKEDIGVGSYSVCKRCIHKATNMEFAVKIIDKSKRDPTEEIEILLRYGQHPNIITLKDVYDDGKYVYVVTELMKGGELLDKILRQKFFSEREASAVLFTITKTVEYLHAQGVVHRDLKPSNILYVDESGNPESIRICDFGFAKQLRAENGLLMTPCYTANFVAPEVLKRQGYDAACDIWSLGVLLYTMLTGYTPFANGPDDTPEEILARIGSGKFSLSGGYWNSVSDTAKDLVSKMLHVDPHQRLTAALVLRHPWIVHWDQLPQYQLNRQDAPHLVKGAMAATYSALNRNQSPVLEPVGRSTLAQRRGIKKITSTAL

[9] = biological target: Ribosomal protein S6 kinase alpha-2 (Homo sapiens) (UniProt Q15349); experiment: Inhibition of recombinant human full length RSK3 at 1 uM using KKKNRTLSVA as substrate incubated for 40 mins in presence of [gamma-33P]-ATP by scintillation counting method relative to control
Sequence of Ribosomal protein S6 kinase alpha-2 (Homo sapiens) (Q15349 whole entry): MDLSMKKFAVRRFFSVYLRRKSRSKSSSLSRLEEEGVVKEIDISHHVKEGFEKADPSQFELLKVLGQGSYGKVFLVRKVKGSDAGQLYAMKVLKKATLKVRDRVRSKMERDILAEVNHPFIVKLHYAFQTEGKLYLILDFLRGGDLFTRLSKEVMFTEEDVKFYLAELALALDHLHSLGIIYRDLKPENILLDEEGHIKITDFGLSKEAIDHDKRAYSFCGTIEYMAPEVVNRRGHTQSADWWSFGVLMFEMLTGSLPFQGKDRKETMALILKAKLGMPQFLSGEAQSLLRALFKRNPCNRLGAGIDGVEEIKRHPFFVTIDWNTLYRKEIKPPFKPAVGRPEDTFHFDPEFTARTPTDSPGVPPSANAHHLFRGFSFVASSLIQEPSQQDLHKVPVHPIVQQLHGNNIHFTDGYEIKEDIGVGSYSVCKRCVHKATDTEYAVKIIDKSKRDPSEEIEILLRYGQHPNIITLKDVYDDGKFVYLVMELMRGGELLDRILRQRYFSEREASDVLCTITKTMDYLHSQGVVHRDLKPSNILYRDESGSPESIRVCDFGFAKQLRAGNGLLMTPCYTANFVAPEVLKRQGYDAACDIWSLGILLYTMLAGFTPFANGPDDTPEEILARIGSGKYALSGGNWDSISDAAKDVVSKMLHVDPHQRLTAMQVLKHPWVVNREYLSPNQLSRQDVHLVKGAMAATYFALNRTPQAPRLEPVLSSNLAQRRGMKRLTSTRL

[10] = biological target: Dual specificity mitogen-activated protein kinase kinase 6 (Homo sapiens) (UniProt P52564); experiment: Inhibition of recombinant human MKK6 (4 to end residues) at 1 uM using unactive SAPK2a as substrate incubated for 40 mins in presence of [gamma-33P]-ATP by scintillation counting method relative to control
Sequence of Dual specificity mitogen-activated protein kinase kinase 6 (Homo sapiens) (P52564 whole entry): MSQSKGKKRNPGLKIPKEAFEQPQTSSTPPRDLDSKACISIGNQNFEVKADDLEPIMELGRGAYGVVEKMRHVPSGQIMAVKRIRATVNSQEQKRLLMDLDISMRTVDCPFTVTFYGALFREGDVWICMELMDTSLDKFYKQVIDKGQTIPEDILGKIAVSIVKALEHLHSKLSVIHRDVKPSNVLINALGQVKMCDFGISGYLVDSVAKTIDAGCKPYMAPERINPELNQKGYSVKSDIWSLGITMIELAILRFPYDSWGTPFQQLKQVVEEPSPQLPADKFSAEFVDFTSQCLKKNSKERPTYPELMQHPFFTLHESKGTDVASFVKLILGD

[11] = biological target: Serine/threonine-protein kinase PAK 6 (Homo sapiens) (UniProt Q9NQU5); experiment: Inhibition of recombinant human PAK6 (382 to end residues) at 1 uM using RRRLSFAEPG as substrate incubated for 40 mins in presence of [gamma-33P]-ATP by scintillation counting method relative to control
Sequence of Serine/threonine-protein kinase PAK 6 (Homo sapiens) (Q9NQU5 whole entry, looked up): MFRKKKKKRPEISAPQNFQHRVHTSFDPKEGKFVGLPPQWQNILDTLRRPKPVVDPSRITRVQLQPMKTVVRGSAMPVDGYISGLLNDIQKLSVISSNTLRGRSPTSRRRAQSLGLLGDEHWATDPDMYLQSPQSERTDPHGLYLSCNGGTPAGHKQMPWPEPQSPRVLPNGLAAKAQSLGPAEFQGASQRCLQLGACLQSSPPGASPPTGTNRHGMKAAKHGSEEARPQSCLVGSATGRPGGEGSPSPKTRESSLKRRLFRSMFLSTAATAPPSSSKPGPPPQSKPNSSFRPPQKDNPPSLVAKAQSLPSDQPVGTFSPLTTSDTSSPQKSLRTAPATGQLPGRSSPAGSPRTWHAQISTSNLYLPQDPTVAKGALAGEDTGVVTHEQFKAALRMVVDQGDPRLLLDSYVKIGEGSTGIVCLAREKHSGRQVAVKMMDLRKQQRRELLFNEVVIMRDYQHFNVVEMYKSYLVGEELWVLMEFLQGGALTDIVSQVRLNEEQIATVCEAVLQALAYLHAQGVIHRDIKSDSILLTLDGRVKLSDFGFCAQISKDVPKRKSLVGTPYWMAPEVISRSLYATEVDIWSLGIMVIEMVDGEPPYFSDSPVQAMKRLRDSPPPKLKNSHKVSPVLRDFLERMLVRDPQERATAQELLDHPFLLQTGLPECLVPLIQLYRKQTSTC

[12] = test system: SiHa; experiment: Induction of cell cycle arrest in human SiHa cells assessed as accumulation in G2/M phase at 40 to 80 nM incubated for 36 hrs by propidium iodide staining based flow cytometry; assay type: functional
How it was run: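 Cells were treated with graded concentrations for 36 h, then fixed overnight in 70% ice-cold ethanol at 4°C and resuspended in PBS. Staining used 50 µg/ml PI plus 5 µg/ml RNase at 37°C for 30 min. DNA content was analysed by FACS to give G0/G1, S and G2/M fractions.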

[13] = Toxicity in NOD/SCID BALB/c mouse xenografted with human SiHa cells assessed as effect on blood parameter by measuring PDW at 40 mg/kg, po administered once two days for 4 times by hematology analyzer; assay type: organism-based; conditions: in vivo
[14] = Cmax in Sprague-Dawley rat at 10 mg/kg, po by HPLC-MS analysis; assay type: ADME, organism-based; design: dose 10 mg/kg, route oral; conditions: in vivo
How it was run: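 Rats fitted with jugular vein catheters for serial blood sampling. Compound dissolved in saline with 5% (v/v) DMSO and given as a single 10 mg/kg dose iv or po after an overnight fast, n = 5 per group. Plasma isolated at once and measured by HPLC with tandem MS detection. Parameters derived by noncompartmental fitting.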

[15] = test system: Hepatocyte growth factor receptor (Homo sapiens), P08581 [Y1248H]; experiment: Inhibition of recombinant human Met Y1248H mutant (974 to end residues) at 1 uM using KKKGQEEEYVFIE as substrate incubated for 40 mins in presence of [gamma-33P]-ATP by scintillation counting method relative to control
Sequence of Hepatocyte growth factor receptor (Homo sapiens), P08581 [Y1248H] (P08581 with tags, fused parts or gaps Y1248H): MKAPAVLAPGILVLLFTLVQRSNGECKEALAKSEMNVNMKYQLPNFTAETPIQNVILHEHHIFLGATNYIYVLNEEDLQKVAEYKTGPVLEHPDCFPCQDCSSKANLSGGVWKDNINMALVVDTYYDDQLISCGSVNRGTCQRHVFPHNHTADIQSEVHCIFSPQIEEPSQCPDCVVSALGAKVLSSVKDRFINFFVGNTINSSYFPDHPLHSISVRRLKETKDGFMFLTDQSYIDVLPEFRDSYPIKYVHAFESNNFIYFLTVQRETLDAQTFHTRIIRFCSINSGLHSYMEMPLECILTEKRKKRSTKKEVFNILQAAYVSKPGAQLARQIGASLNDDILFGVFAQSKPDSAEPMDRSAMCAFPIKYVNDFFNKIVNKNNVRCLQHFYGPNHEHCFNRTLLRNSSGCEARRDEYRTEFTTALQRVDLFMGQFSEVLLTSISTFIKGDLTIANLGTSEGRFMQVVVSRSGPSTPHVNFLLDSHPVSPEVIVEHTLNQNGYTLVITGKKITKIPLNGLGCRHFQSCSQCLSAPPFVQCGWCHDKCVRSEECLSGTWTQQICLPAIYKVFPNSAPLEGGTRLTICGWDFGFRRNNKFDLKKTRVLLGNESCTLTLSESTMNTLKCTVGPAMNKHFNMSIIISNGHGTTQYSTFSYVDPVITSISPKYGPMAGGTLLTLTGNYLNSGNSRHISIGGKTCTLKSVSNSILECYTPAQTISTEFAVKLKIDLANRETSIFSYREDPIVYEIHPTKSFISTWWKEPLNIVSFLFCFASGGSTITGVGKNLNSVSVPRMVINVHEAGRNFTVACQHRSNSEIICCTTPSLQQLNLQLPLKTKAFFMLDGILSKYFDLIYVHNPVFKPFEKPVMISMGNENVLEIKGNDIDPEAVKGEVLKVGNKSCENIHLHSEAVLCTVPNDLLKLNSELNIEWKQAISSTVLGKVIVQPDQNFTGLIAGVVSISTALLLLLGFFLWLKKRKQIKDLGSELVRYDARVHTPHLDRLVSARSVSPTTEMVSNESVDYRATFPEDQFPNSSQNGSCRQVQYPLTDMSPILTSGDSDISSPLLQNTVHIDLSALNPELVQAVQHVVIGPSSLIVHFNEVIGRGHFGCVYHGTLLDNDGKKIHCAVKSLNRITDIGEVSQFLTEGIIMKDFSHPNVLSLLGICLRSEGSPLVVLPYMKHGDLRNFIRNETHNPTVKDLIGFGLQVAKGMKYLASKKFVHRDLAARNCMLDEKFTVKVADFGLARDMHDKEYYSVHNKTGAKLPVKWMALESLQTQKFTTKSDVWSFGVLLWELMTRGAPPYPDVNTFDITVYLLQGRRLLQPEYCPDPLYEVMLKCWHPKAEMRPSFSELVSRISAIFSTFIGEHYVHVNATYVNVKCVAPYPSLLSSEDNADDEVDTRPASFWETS

[16] = test system: T47D; experiment: Inhibition of colony formation in human T47D cells at 20 to 40 nM incubated for 5 days by crystal violet staining based light microscopy; assay type: functional, cell-based
How it was run: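 MDA-MB-231, T-47D, SiHa and HeLa cells seeded at 4×10^3/well and cultured with varying concentrations of drug or vehicle for 5 days. Fixed in 20% methanol, stained with 0.5% crystal violet, photographed under light microscopy. DMEM (T-47D) with 10% FBS, 37°C, 5% CO2.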

[17] = test system: SiHa; experiment: Inhibition of colony formation in human SiHa cells at 40 to 80 nM incubated for 5 days by crystal violet staining based light microscopy; assay type: functional, cell-based
How it was run: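 4 × 10^3 cells per well were cultured with graded concentrations for 5 days. Cells were then fixed with 20% methanol, stained with 0.5% crystal violet and photographed by light microscopy.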

[18] = test system: SiHa; experiment: Antiproliferative activity against human SiHa cells assessed as reduction in cell viability at 80 nM incubated for 48 hrs by EdU staining based laser scanning confocal microscopy; assay type: functional
How it was run: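 Cells, 5×10^4, were seeded in 24-well plates and treated for 48 h. They were then labeled using an EdU Apollo 488 imaging kit with Hoechst 33342 nuclear stain and imaged by laser scanning confocal microscopy. Percent EdU-positive cells = EdU-positive/Hoechst-stained × 100%.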

[19] = test system: HeLa; experiment: Induction of apoptosis in human HeLa cells at 40 nM incubated for 48 hrs by annexin V FITC and propidium iodide staining based flow cytometry; assay type: functional, cell-based
How it was run: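 Cells were treated for 48 h, stained with FITC Annexin V and PI, and analyzed by flow cytometry to count early and late apoptotic cells.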

| Structure (SMILES) | Activity [1] | inhibition [2] | Activity [3] | Activity [4] | inhibition [5] [%] | inhibition [6] [%] | inhibition [7] [%] | inhibition [8] [%] | inhibition [9] [%] | inhibition [10] [%] | inhibition [11] [%] | Activity [12] | Activity [13] | Cmax [14] [ng/mL] | inhibition [15] [%] | inhibition [16] | inhibition [17] | inhibition [18] | Activity [19] |
| --- | --- | --- | --- | --- | --- | --- | --- | --- | --- | --- | --- | --- | --- | --- | --- | --- | --- | --- | --- |
| Cc1ccc(NC(=O)C2(C(=O)Nc3ccc(Nc4ncc(F)c(-c5cc(F)c6nc(C)n(C(C)C)c6c5)n4)cc3)CC2)cc1 | Non-Toxic | Active | Active | Active | 29 | 28 | 80 | 19 | 26 | 16 | 12 | Active | Non-Toxic | 1000 | 40 | Active | Active |  |  |
| COc1cc2nccc(Oc3ccc(NC(=O)C4(C(=O)Nc5ccc(F)cc5)CC4)cc3)c2cc1OC [CABOZANTINIB] |  |  |  |  |  |  |  |  |  |  |  |  |  |  |  |  |  | Active | Active |
